Bioassay records deposited in PubChem by The Scripps Research Institute Molecular Screening Center.
Rows were chosen to be rich in hits. Some 3.7% of all compounds tested hit in one or more screens of this group.
TAAR1 antag: human TAAR1 antagonism; Q96RJ0; CHO RD-HGA16 TAAR1, Fluo-8 calcium fluorescence, antagonist; inhibition, % at 3 µM; 1.5% of 360,000 active; AID 624466;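 active = inhibition above a per-plate cutoff, the mean inhibition of test compounds on that plate plus 3 SD, cut at about 49% in these data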;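 note: 0% = DMSO plus EC80 beta-PEA response and 100% = DMSO alone without agonist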
Target sequence (Q96RJ0 whole entry, looked up): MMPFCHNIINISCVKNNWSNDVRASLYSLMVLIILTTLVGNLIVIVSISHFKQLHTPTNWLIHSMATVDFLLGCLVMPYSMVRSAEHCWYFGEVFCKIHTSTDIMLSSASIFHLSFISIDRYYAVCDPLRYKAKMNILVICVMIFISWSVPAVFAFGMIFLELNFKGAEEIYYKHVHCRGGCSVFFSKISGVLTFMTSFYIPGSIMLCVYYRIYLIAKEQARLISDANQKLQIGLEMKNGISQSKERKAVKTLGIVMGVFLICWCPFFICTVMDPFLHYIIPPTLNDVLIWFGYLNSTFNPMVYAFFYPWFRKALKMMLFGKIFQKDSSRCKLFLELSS
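System: CHO RD-HGA16 cells bearing hTAAR1. Reagent: EC80 β-phenethylamine stimulus. Schedule: seeding 17-24 h prior, 75-min 37 °C, 30-min RT dye loading. Signal: Fluo-8 intracellular calcium dye fluorescence, real-time kinetic reads. Read-out: % inhibition from peak post-agonist over basal fluorescence ratio. Benchmarks: vehicle wells and EC80 agonist wells. Replicates: n of 1.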
TAAR1 agonist: human TAAR1 agonism. Q96RJ0. CHO RD-HGA16 TAAR1, Fluo-8 calcium fluorescence; vehicle wells 0%, saturating PEA agonist 100%. activation, % at 3 µM. 0.99% of 360,000 active;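 active = activation above the mean activation of all test compounds in the run plus 3 SD, cut at about 38% in these data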
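Benchmarks: low control DMSO, high control PEA (EC100); System: CHO RD-HGA16 cells carrying human TAAR1 plus Gα16; Detection: Fluo-8 fluorescence, 5 s baseline then 140 s kinetic read; Schedule: 17-24 h plating, Fluo-8 75 min 37 °C, 30 min RT; Read-out basis: % activation from peak over basal fluorescence ratio, DMSO-to-PEA scaled.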
rCAG binder: binds r(CAG) RNA repeats; 1.3% of 370,000 active; r(CAG) RNA repeat, TO-PRO-1 dye displacement fluorescence; inhibition, % at 3 µM; AID 651821;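 active = inhibition above the plate cutoff, the mean of all test compounds on that plate plus 3 SD, cut at about 35% in these data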;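 note: 0% = DMSO alone and 100% = 100 µM mitoxantrone as full dye displacement; higher means more dye released from RNA so lower well fluorescence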
NS3 helicase inh: inhibitors of Hepatitis C virus NS3 helicase; AID 1800; NS3 helicase DNA unwinding, Cy5 molecular beacon fluorescence; 0.56% of 290,000 active; inhibition, % at 10.9 µM;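 active = inhibition above the mean of all tested compounds plus 3 SD, set per campaign, cut at about 35% in these data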;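 note: 0% = DMSO wells and 100% = thioflavine S control wells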
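Assay system – hepatitis C virus NS3 helicase domain fragment enzyme · Buffer or medium – MOPS pH 6.5, MgCl2, DTT, Tween20, BSA · Reagent – Cy5/quencher beacon DNA duplex and ATP to start · Compound – single 10.9 µM dose · Timing – 1 h at 25 °C · Technique – Cy5 beacon fluorescence read at start and 1 h · Measure – % inhibition of unwinding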
core dimer inh: HCV core protein dimerization inhibition; inhibition, % at 5 µM; AID 1899; TR-FRET GST/Flag-core106 dimerization, 1536-well; 0.33% of 300,000 active;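 active = inhibition above the mean of all tested compounds plus 3 SD, set per screening campaign, cut at about 45% in these data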
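test system = GST/Flag-tagged HCV core106 proteins | probe or stimulus = Eu donor and XL665 acceptor anti-tag antibodies | times = compound-protein-antibody incubation 4 h at 22.5 °C | signal = TR-FRET, excitation 340 nm, emission 617 and 671 nm | measure = percent inhibition of core106 dimerization signal | controls = wells lacking GST-core106 and wells with excess unlabelled core106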
TAAR1 nonsel count: nonselective antagonism, TAAR1 counter-screen; shares compounds with TAAR1 antag; counterscreen cell line, calcium fluorescence, antagonist mode; inhibition, % at 3 µM; 77% of 2,400 active; in the data active = inhibition above about 22%;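 note: CHO-Ga16 host cells stimulated with ATP at an EC80 level; 0% = agonist EC80 plus vehicle and 100% = vehicle without agonist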
TAAR1 antag conf: human TAAR1 antagonism, confirmed; shares compounds with TAAR1 antag; inhibition, % at 3 µM; 40% of 2,400 active; TAAR1-expressing cells, fluorescence antagonist read-out; AID 651785; in the data active = inhibition above about 49%;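 note: CHO-Ga16 host cells challenged with agonist PEA near its EC80; 0% = agonist at EC80 plus vehicle and 100% = vehicle with no agonist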
Ga16 ag counter: nonselective Ga16 agonism, counter-screen; 18% of 2,400 active; Ga16-expressing cells, calcium fluorescence, agonist counterscreen; activation, % at 3 µM; shares compounds with TAAR1 antag; AID 651953; in the data active = activation above about 12%;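 note: 0% = vehicle wells and 100% = saturating stimulus response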
TAAR1 ag count: counter-screen for human TAAR1 antagonists: TAAR1 agonists; shares compounds with TAAR1 antag; hTAAR1 cell line, fluorescence activation, agonist mode; activation, % at 3 µM; 2% of 2,400 active; AID 651955; in the data active = activation above about 37%;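 note: CHO cells stably expressing TAAR1 with calcium dye readout; 0% = DMSO vehicle and 100% = full agonist response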
Numbers without * were called inactive; / = no result shown.

SMILES	TAAR1 antag	TAAR1 agonist	rCAG binder	NS3 helicase inh	core dimer inh	TAAR1 nonsel count	TAAR1 antag conf	Ga16 ag counter	TAAR1 ag count
O=C1c2ccccc2-c2onc3c(N4CCN(CCO)CC4)cc(N4CCN(C(=O)c5ccco5)CC4)c1c23	-2	4	7	-17	-51	/	/	/	/
C=CC[C@@H](CC(=O)N(CCO)Cc1ccccc1)C(=O)N[C@H](COC(=O)[C@@H](CC=C)Cc1ccc(F)cc1)c1ccccc1	61*	14	8	/	/	17	25	14*	12
COc1ccc(-c2nc(SCC(=O)Nc3nccs3)c(-c3ccc(Cl)cc3)[nH]2)cc1	68*	7	10	-31	-4	45*	59*	8	3
COc1cccc(N2C(=O)C3ON(c4ccccc4)C(c4cccs4)C3C2=O)c1 (configuration not stated)	54*	2	16	-7	3	24*	41	7	8
CCc1nc(NCCO)c(C#N)c2c1CSC(C)(C)C2	59*	15	0	25	-2	31*	51*	7	5
CN(C)CCN(C(=O)/C=C/c1cccs1)c1nc2c(F)cc(F)cc2s1	56*	32	-2	-19	3	15	16	4	9
Cc1cc(=O)[nH]c(SCC(=O)Nc2ccc(F)c(F)c2)n1	/	/	4	/	/	/	/	/	/
O=C(NCCCCc1ccccc1)c1cccc(NC(=O)C2CCCCC2)c1	61*	6	2	/	/	30*	36	8	5
COc1ccc(-n2c(SCC(=O)Nc3cc(C)c(NC(=O)c4ccccc4)cc3OC)nnc2-c2cccnc2)cc1	/	/	8	/	/	/	/	/	/
COc1ccc(CCNC(=O)CNC(=O)c2nn(-c3ccc(OC)c(OC)c3)c(=O)c3ccccc23)cc1OC	53*	17	-3	1	-5	33*	51*	12*	9
C[C@H]1[C@@H]2C[C@@]3(O[C@H](c4ccc(C(F)(F)F)cc4)N=C3C[C@@H]1c1ccccc1)N(Cc1ccncc1)C2=O	-29	2	1	/	/	/	/	/	/
Cc1cc(C(=O)Nc2cccc(NC(=O)c3ccco3)c2)ccc1[N+](=O)[O-]	58*	11	1	0	/	14	26	8	4
CCCCCOc1ccc(Cl)cc1CN1CCOCC1	18	26	-10	3	-10	/	/	/	/
C=Cc1ccc(C(=O)N(Cc2ccc(F)cc2)C(C(=O)N(C)C2CCCC2)c2ccc(OC)c(OC)c2)cc1 (configuration not stated)	/	/	5	/	/	/	/	/	/
COc1ccc(CCNC2=C(Cl)C(=O)N(CCc3ccc(OC)c(OC)c3)C2=O)cc1OC	74*	17	-6	-6	1	44*	60*	11	8
COc1ccc(-c2ccnc3nc(-n4cccc4)nn23)cc1	20	-3	13	-5	13	/	/	/	/
CCN(CC)C(=O)c1cccc(-c2csc(C(C)(O)c3cccc(F)c3)n2)c1 (configuration not stated)	80*	11	-2	/	/	43*	57*	12*	11
C[C@@H](O)CC#Cc1ccc2oc(=O)c(-n3cc(-c4ccsc4)nn3)cc2c1	14	7	8	/	/	/	/	/	/
CCc1ccc(-c2csc3ncn(CC(=O)NCc4ccco4)c(=O)c23)cc1	41	6	6	8	5	/	/	/	/
Cc1ccc(C(=O)Nc2cccc(C(=O)N/N=C/c3ccc(F)cc3)c2)cc1	63*	11	9	-5	2	37*	53*	10	11
CC1CCc2c(sc3nc(C4CC4)nc(N4CCN(C(=O)c5ccco5)CC4)c23)C1 (configuration not stated)	58*	17	2	-11	3	16	7	-1	3
COc1cc2nc(N(CCCN(C)C)C(=O)c3ccc(S(=O)(=O)N4CCc5ccccc5C4)cc3)sc2cc1OC	-3	22	0	/	-4	/	/	/	/
COc1ccc(Cn2ccc3ccc(-c4ccc5ccn(C(=O)C6CCCCC6)c5c4)cc32)cc1	/	/	16	/	/	/	/	/	/
O=C(CCc1ccccc1)N[C@H]1[C@@H](O)CCC[C@]12C(=O)N(Cc1ccccc1)c1ccccc12	/	/	4	/	/	/	/	/	/
CCOC(=O)C1=C(COC(=O)/C=C/c2cccc(OC)c2OC)NC(=O)NC1C (configuration not stated)	73*	19	-9	3	-3	25*	52*	12*	20
Cc1ccc([N+](=O)[O-])cc1N	-2	1	-2	2	-4	/	/	/	/
O=C(NCc1n[nH]c(=S)n1-c1cccc(Cl)c1)c1ccc(S(=O)(=O)N2CCCC2)cc1	11	11	10	-2	0	/	/	/	/
Oc1[nH]c2ccccc2c1N=Nc1nc(Nc2ccccc2)nc(N2CCOCC2)n1	53*	11	3	0	8	29*	45	6	9
Cc1cccn2c(=O)c3cc(C#N)c(=NC(=O)c4cccs4)n(CCCOC(C)C)c3nc12	67*	14	-5	5	25	24*	48	9	8
